Drawing on ChEMBL document CHEMBL4138134, “Antiplasmodial Chromanes and Chromenes from the Monotypic Plant Species Koeberlinia spinosa” (J Nat Prod, 2018), this text covers IC50 for ten compounds.

One assay relates to Plasmodium falciparum. The experiment in a line: Antimalarial activity against chloroquine/mefloquine-resistant Plasmodium falciparum Dd2 measured after 72 hrs by SYBR green1 dye based fluorescence assay. Type of assay: functional, organism-based. The gist of the method: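 Whole-parasite growth inhibition, 72 h treatment, SYBR Green I fluorescence read-out, IC50 derived. Both fractions and isolated compounds were tested on the chloroquine/mefloquine-resistant Dd2 strain. Artemisinin served as positive control.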

The subject of the next assay is A2780. Put plainly: Cytotoxicity against human A2780 cells after 2 days by Alamar blue assay. Type of assay: cell-based. Particulars: A2780, 48 h. A general note: The colour change of resazurin is a common sign of viable cells or microbes.
Setting [1] is: Plasmodium falciparum, Dd2, 72 h.

Take `C/C(=C/CC/C(C)=C/C(=O)C[C@]1(C)CCc2cc(O)cc(C)c2O1)CO`: the IC50 in the assay with Plasmodium falciparum (setting [1]) was 24 µM; in the assay with A2780 it was more than 10 µM. On the same counts, the results for `COc1cc(C)c2c(c1)CC[C@@](C)(CC(=O)/C=C(\C)CC/C=C(\C)CO)O2` are 24 µM and more than 10 µM. In the assay on A2780, `C/C(=C/C(=O)C[C@]1(C)CCc2cc(O)cc(C)c2O1)CC/C=C(\C)CO` had an IC50 of more than 10 µM. In the case of `C/C(=C\CC/C(C)=C/C(=O)C[C@]1(C)C=Cc2cc(O)cc(C)c2O1)CO`, the figures for the concentration for half-maximal inhibition (IC50) in the assay on Plasmodium falciparum (setting [1]) and with A2780 were more than 112 µM and more than 10 µM, respectively. On the same counts, the results for `C/C(=C\CC/C(C)=C/C(=O)C[C@]1(C)CCc2cc(O)cc(C)c2O1)CO` are more than 112 µM and more than 10 µM. Take `C/C(=C/CC/C(C)=C\C(=O)C[C@]1(C)CCc2cc(O)cc(C)c2O1)CO`: in the assay on A2780, the IC50 is more than 10 µM.

In the assay with A2780, `C/C(=C\CC/C(C)=C/CC[C@]1(C)C=Cc2cc(O)cc(C)c2O1)CO` gave an IC50 of more than 10 µM. For `CC1=CCCC(C)(CC(=O)C[C@]2(C)CCc3cc(O)cc(C)c3O2)OC1` (single isomer, unassigned; diastereomer 1), the concentration for half-maximal inhibition (IC50) was 109 µM with Plasmodium falciparum and more than 10 µM in the assay on A2780. Regarding `CC1=CCCC(C)(CC(=O)C[C@]2(C)CCc3cc(O)cc(C)c3O2)OC1` (single isomer, unassigned; diastereomer 2), the IC50 in the assay on Plasmodium falciparum stood at 23 µM. On to `C[C@@H]1CC[C@H]2[C@@H](C)C(=O)O[C@@H]3O[C@@]4(C)CC[C@@H]1[C@]32OO4` [ARTEMISININ], for which the concentration for half-maximal inhibition (IC50) with Plasmodium falciparum (setting [1]) came out at 0.009 µM.

For orientation: IC50 means the midpoint of a concentration-inhibition curve. Lower therefore signals higher potency.
